Test results from article PMC4747818 (Journal of controlled release : official journal of the …, 2016).
Where a SMILES comes first, the peptide text is derived from it. [ ]: non-standard residue; d: D form.

Key:
[1] = system: M1 macrophages; assay: Cell viability during binding study; assay type: cell-based, murine; conditions: 20 min on ice, PI staining; up to 50 µM; Fig. 1B
How it was run: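 Bone-marrow cells cultured 7 d in RPMI 1640 with 20% horse serum, 1% antibiotic-antimycotic and 20 ng/mL M-CSF, then activated 2 d with 25 ng/mL IFN-γ plus 100 ng/mL LPS. Cells were plated at 50,000/well and given biotinylated peptide in PBS/1% BSA on ice. After washing they were given streptavidin-FITC for 15 min on ice. Dead cells were scored by PI flow cytometry. Triplicates, three independent experiments.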

[2] = system: macrophages; assay: M2pep sequence specificity of macrophage toxicity; assay type: cell-based, murine; conditions: peptides partially dimerized in solution; Fig. S3, linkers Fig. S4
[3] = system: M2 macrophages; assay type: cell-based; conditions: 2 h

Compound	macrophage toxicity [2]	other results
YEQDPWGVKWWYGGGSKKKBiotin [M2pepBiotin]	–	toxicity to M1 macrophages during binding study [1]: no toxicity to either cell type
YEQDPWGVKWWYGGGSKKKC [M2pepKKKC]	toxicity was only observed in the M2pepKKKC-treated samples	–
CC(C)C[C@@H](NC(=O)[C@@H](CCCCN)NC(=O)[C@H](CO)NC(=O)CNC(=O)CNC(=O)CNC(=O)[C@H](Cc1ccc(O)cc1)NC(=O)[C@H](Cc1c[nH]c2ccccc12)NC(=O)[C@H](Cc1c[nH]c2ccccc12)NC(=O)[C@H](CCCCN)NC(=O)[C@@H](NC(=O)CNC(=O)[C@H](Cc1c[nH]c2ccccc12)NC(=O)[C@@H]1CCCN1C(=O)[C@H](CC(=O)O)NC(=O)[C@H](CCC(N)=O)NC(=O)[C@H](CCC(=O)O)NC(=O)[C@@H](N)Cc1ccc(O)cc1)C(C)C)C(=O)N[C@H](C)C(=O)N[C@H](CCCCN)C(=O)N[C@H](CC(C)C)C(=O)N[C@H](C)C(=O)N[C@H](CCCCN)C(=O)N[C@H](CCCCN)C(=O)N[C@H](CC(C)C)C(=O)N[C@H](C)C(=O)N[C@H](CCCCN)C(=O)N[C@H](CC(C)C)C(=O)N[C@H](C)C(=O)N[C@H](CCCCN)C(N)=O [M2pepKLA] (H-YEQDPWGVKWWYGGGS[dK][dL][dA][dK][dL][dA][dK][dK][dL][dA][dK][dL][dA][dK]-NH2)	–	EC50 [3]: 4.29 µM
WEDYQWPVYKGWGGGSKKKC [scrambled M2pepKKKC, reference compound]	toxicity was only observed in the M2pepKKKC-treated samples	–
